In ChEMBL document CHEMBL1212693, “Dorsomorphin inhibits BMP signals required for embryogenesis and iron metabolism” (Nat Chem Biol, 2008):
Active and inactive are the calls of the source. No cut-off for these calls is given here.

Key:
Danio rerio [1] = species: Danio rerio; test: Inhibition of BMPR1 in zebrafish assessed as severity of embryonic axis dorsalization at 10 uM treated continuously from 4 hrs post-fertilization measured after 48 hrs; parameters: scale not given: the % may be the effect or the level left
Mus musculus [2] = species: Mus musculus; test: Inhibition of BMPR1-mediated Smad-1 phosphorylation in BMP2-stimulated mouse BMPR2 deficient PASMC at 4 uM treated 30 mins before BMP2 challenge measured after 30 mins by immunoblot analysis
Procedure, shortened: (§1)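 PASMCs (wild-type or BMPR-II–deficient) were kept 24 h in RPMI with 0.5% FCS, preincubated 30 min with compound or vehicle, then stimulated 30 min with recombinant BMP (10 ng ml−1). Extracts in SDS-lysis buffer were immunoblotted for phospho-SMAD1/5/8, with total SMAD1 and α-tubulin as loading controls. Bands were quantitated by phosphorimager.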

Danio rerio [3] = species: Danio rerio; test: Inhibition of BMPR1 in zebrafish assessed as penetrance of normal embryonic axis dorsalization at 10 uM treated continuously from 6 hrs post-fertilization measured at 48 hrs; parameters: scale not given: the % may be the effect or the level left
Mus musculus [4] = species: Mus musculus; test: Inhibition of ALK2-mediated Smad-1 phosphorylation in BMPR2 deficient mouse PASMC at 10 uM by immunoblot analysis
Procedure, shortened: (§2)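 BMPR-II–deficient mouse PASMCs (RPMI, 10% FBS) transiently transfected with constitutively active ALK2, ALK3 or ALK6 cDNA, or plasmid-only control. Incubated with or without compound (10 µM). Extracts lysed in SDS buffer, run on SDS-PAGE and immunoblotted for phospho-SMAD1/5/8; quantitated by phosphorimager.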

Danio rerio [5] = species: Danio rerio; test: Inhibition of AMPK in zebrafish assessed as embryonic axis dorsalization at 10 uM treated at 3 hrs post-fertilization measured at 48 hrs; parameters: scale not given: the % may be the effect or the level left
Danio rerio [6] = species: Danio rerio; test: Inhibition of BMPR1 in zebrafish assessed as penetrance of mild embryonic axis dorsalization at 10 uM treated continuously from 6 hrs post-fertilization measured at 48 hrs; parameters: scale not given: the % may be the effect or the level left
Procedure, shortened: (§3)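 Compound added at the stated times and concentrations. Gross morphology scored visually at up to 48 h.p.f. for dorsalization of the embryonic axis.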

Danio rerio [7] = species: Danio rerio; test: Inhibition of BMPR1 in zebrafish assessed as penetrance of normal embryonic axis dorsalization at 10 uM treated at 6 to 8 hrs post-fertilization measured at 48 hrs; parameters: scale not given: the % may be the effect or the level left
[8] = (§4) Inhibition of BMPR1-mediated Smad-8 phosphorylation in BMP4-stimulated mouse PASMC treated 30 mins before BMP4 challenge measured after 30 mins by immunoblot analysis
Procedure, shortened: (§5)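 Mouse PASMCs were held 24 h in RPMI with 0.5% FCS. They were preincubated 30 min with test agent, noggin or vehicle, then exposed to recombinant BMP4 for 30 min. SDS lysates were immunoblotted for phospho-SMAD1/5/8 and bands quantified by phosphorimager. Dose-dependence was fitted as a Hill plot.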

Mus musculus [9] = species: Mus musculus; test: as §4; procedure, shortened: as §5
Danio rerio [10] = species: Danio rerio; test: Inhibition of BMPR1 in zebrafish assessed as penetrance of mild embryonic axis dorsalization at 10 uM treated at 4 to 8 hrs post-fertilization measured at 48 hrs; parameters: scale not given: the % may be the effect or the level left; procedure, shortened: as §3
Danio rerio [11] = species: Danio rerio; test: Toxicity in zebrafish assessed as survivability at 10 uM treated at 3 hrs post-fertilization measured at 48 hrs; format: organism-based; conditions: in vivo
Danio rerio [12] = species: Danio rerio; test: Inhibition of BMPR1 in zebrafish assessed as penetrance of moderate embryonic axis dorsalization at 0.2 uM treated at 3 hrs post-fertilization measured at 48 hrs; parameters: scale not given: the % may be the effect or the level left; procedure, shortened: as §3
Mus musculus [13] = species: Mus musculus; test: Inhibition of BMPR1-mediated Smad-5 phosphorylation in BMP6-stimulated mouse PASMC at 4 uM treated 30 mins before BMP6 challenge measured after 30 mins by immunoblot analysis
Procedure, shortened: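 Wild-type mouse PASMCs were kept in RPMI with 0.5% FCS for 24 h. They were preincubated with compound or vehicle for 30 min, then stimulated for 30 min with recombinant BMP2, BMP4, BMP6 or BMP7 at 10 ng ml−1. Lysates in SDS buffer were immunoblotted with anti-phospho-SMAD1/5/8. Total SMAD1 and α-tubulin served as loading controls, and bands were quantified by phosphorimager.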

Mus musculus [14] = test: Inhibition of iron-dextran conjugate-induced Smad-1 phosphorylation in C57BL/6 mouse at 23 ug/g, iv after 1 hr; format: functional, organism-based
Danio rerio [15] = species: Danio rerio; test: Inhibition of BMPR1 in zebrafish assessed as penetrance of normal embryonic axis dorsalization at 5 uM treated at 3 hrs post-fertilization measured at 48 hrs; parameters: scale not given: the % may be the effect or the level left
Danio rerio [16] = species: Danio rerio; test: Inhibition of BMPR1 in zebrafish assessed as severity of embryonic axis dorsalization at 2 uM treated at 3 hrs post-fertilization measured at 48 hrs; parameters: scale not given: the % may be the effect or the level left
Mus musculus [17] = species: Mus musculus; test: Inhibition of BMPR1-mediated MAPK p38 phosphorylation in BMP4-stimulated mouse PASMC treated 30 mins before BMP4 challenge measured after 30 mins by immunoblot analysis
Procedure, shortened: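 Mouse PASMCs were held 24 h in 0.5% FCS RPMI, preincubated 30 min with a dose range of compound, then stimulated 30 min with BMP4. Phospho-SMAD1/5/8 and phospho-p38 were detected by immunoblot and quantitated by phosphorimager (RLU). IC50 was derived from a Hill plot of phospho-SMAD1/5/8 inhibition.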

Danio rerio [18] = species: Danio rerio; test: Inhibition of BMPR1 in zebrafish assessed as penetrance of mild embryonic axis dorsalization at 10 uM treated continuously from 10 hrs post-fertilization measured at 48 hrs; parameters: scale not given: the % may be the effect or the level left; procedure, shortened: as §3
Mus musculus [19] = species: Mus musculus; test: Inhibition of BMPR1-mediated Smad-1 phosphorylation in BMP2-stimulated mouse PASMC at 4 uM treated 30 mins before BMP2 challenge measured after 30 mins by immunoblot analysis; procedure, shortened: as §1
Danio rerio [20] = species: Danio rerio; test: Inhibition of BMPR1 in zebrafish assessed as severity of embryonic axis dorsalization at 0.5 uM treated at 3 hrs post-fertilization measured at 48 hrs; parameters: scale not given: the % may be the effect or the level left
Mus musculus [21] = species: Mus musculus; test: Inhibition of ALK3-mediated Smad-5 phosphorylation in BMPR2 deficient mouse PASMC at 10 uM by immunoblot analysis; procedure, shortened: as §2
Danio rerio [22] = species: Danio rerio; test: Inhibition of BMPR1 in zebrafish assessed as penetrance of normal embryonic axis dorsalization at 10 uM treated continuously from 10 hrs post-fertilization measured at 48 hrs; parameters: scale not given: the % may be the effect or the level left
Mus musculus [23] = species: Mus musculus; test: Inhibition of ALK2-mediated Smad-5 phosphorylation in BMPR2 deficient mouse PASMC at 10 uM by immunoblot analysis; procedure, shortened: as §2
Danio rerio [24] = species: Danio rerio; test: Inhibition of BMPR1 in zebrafish assessed as penetrance of normal embryonic axis dorsalization at 1 uM treated at 3 hrs post-fertilization measured at 48 hrs; parameters: scale not given: the % may be the effect or the level left
Danio rerio [25] = species: Danio rerio; test: Inhibition of BMPR1 in zebrafish assessed as penetrance of normal embryonic axis dorsalization at 0.2 uM treated at 3 hrs post-fertilization measured at 48 hrs; parameters: scale not given: the % may be the effect or the level left
Mus musculus [26] = species: Mus musculus; test: Inhibition of BMPR1-mediated Smad-8 phosphorylation in BMP7-stimulated mouse BMPR2 deficient PASMC at 4 uM treated 30 mins before BMP7measured after 30 mins by immunoblot analysis
Danio rerio [27] = species: Danio rerio; test: Inhibition of BMPR1 in zebrafish assessed as penetrance of mild embryonic axis dorsalization at 10 uM treated continuously from 8 hrs post-fertilization measured at 48 hrs; parameters: scale not given: the % may be the effect or the level left; procedure, shortened: as §3
Danio rerio [28] = species: Danio rerio; test: Inhibition of BMPR1 in zebrafish assessed as penetrance of normal embryonic axis dorsalization at 7.5 uM treated at 3 hrs post-fertilization measured at 48 hrs; parameters: scale not given: the % may be the effect or the level left

## c1cc(-c2cnn3cc(-c4ccc(OCCN5CCCCC5)cc4)cnc23)ccn1 [DORSOMORPHIN]
Danio rerio [1]
  Activity: 0%
Mus musculus [2]
  inhibition: Active
Danio rerio [3]
  Activity: 0%
Mus musculus [4]
  inhibition: Active
Danio rerio [5]
  Activity: 100%
Danio rerio [6]
  Activity: 22%
Danio rerio [7]
  Activity: 0%
[8]
  IC50: 470 nM
Mus musculus [9]
  inhibition: Dose-dependent effect
Danio rerio [10]
  Activity: 65%
Danio rerio [11]
  Activity: Non-toxic
Danio rerio [12]
  Activity: 0%
Mus musculus [13]
  inhibition: Active
Mus musculus [14]
  inhibition: Active
Danio rerio [15]
  Activity: 81%
Danio rerio [16]
  Activity: 0%
Mus musculus [17]
  inhibition: inactive
Danio rerio [18]
  Activity: 0%
Mus musculus [19]
  inhibition: Active
Danio rerio [20]
  Activity: 0%
Mus musculus [21]
  inhibition: Active
Danio rerio [22]
  Activity: 100%
Mus musculus [23]
  inhibition: Active
Danio rerio [24]
  Activity: 100%
Danio rerio [25]
  Activity: 100%
Mus musculus [26]
  inhibition: Active
Danio rerio [27]
  Activity: 85%
Danio rerio [28]
  Activity: 0%
